Experimental data from ChEMBL document CHEMBL4312003, “Optimization of biaryloxazolidinone as promising antibacterial agents against antibiotic-susceptible and antibiotic-resistant gram-positive bacteria” (Eur J Med Chem, 2020).
pIC50: −log10 of the molar value. Values after ≈ are worked out from the molar mass of the structure shown.

Legend:
[1] = Solubility of compound in water by UV spectrophotometric analysis; type: physicochemical
[2] = Metabolic stability in rat assessed as half life measured after intragastric administration; type: ADME; conditions: in vivo, po
[3] = Drug metabolism in rat plasma assessed as N-[[(5S)-3-[3-fluoro-4-[3-hydroxy-4-[(E)-(4-methylpiperazin-1-yl)iminomethyl]phenyl]phenyl]-2-oxo-oxazolidin-5-yl]methyl]acetamide formation administered vig ig route measured by UPLC-QTOF/MS analysis; type: ADME; conditions: po
[4] = Drug metabolism in rat plasma assessed as N-[[(5S)-3-[3-fluoro-4-[4-[(E)-piperazin-1-yliminomethyl]phenyl]phenyl]-2-oxo-oxazolidin-5-yl]methyl]acetamide formation administered vig ig route measured by UPLC-QTOF/MS analysis; type: ADME; conditions: po
[5] = Drug metabolism in rat plasma assessed as N-[[(5S)-3-[3-fluoro-4-(4-formylphenyl)phenyl]-2-oxo-oxazolidin-5-yl]methyl]acetamide formation administered vig ig route measured by UPLC-QTOF/MS analysis; type: ADME; conditions: po
[6] = Drug metabolism in rat plasma assessed as 4-[4-[(5S)-5-(acetamidomethyl)-2-oxo-oxazolidin-3-yl]-2-fluoro-phenyl]benzoic acid formation administered vig ig route measured by UPLC-QTOF/MS analysis; type: ADME; conditions: po
[7] = system: Staphylococcus aureus; test: Antibacterial activity against Staphylococcus aureus ATCC 29213 assessed as complete reduction in bacterial cell growth by CLSI protocol based broth liquid microdilution method; type: functional
How it was run: (§1)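 Broth liquid microdilution per CLSI guidelines; isolates identified on an automated MicroScan system before testing. MIC taken as lowest concentration giving total inhibition of bacterial growth, reported in μg/mL. S. aureus ATCC29213 run as the control strain.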

[8] = system: Staphylococcus aureus; test: Antibacterial activity against methicillin-resistant Staphylococcus aureus assessed as complete reduction in bacterial cell growth by CLSI protocol based broth liquid microdilution method; type: functional; how it was run: as §1
[9] = system: Staphylococcus aureus; test: Antibacterial activity against methicillin-sensitive Staphylococcus aureus assessed as complete reduction in bacterial cell growth by CLSI protocol based broth liquid microdilution method; type: functional; how it was run: as §1
[10] = system: Enterococcus faecalis; test: Antibacterial activity against linezolid-resistant Enterococcus faecalis assessed as complete reduction in bacterial cell growth by CLSI protocol based broth liquid microdilution method; type: functional; how it was run: as §1
[11] = system: Enterococcus faecium; test: Antibacterial activity against vancomycin-resistant Enterococcus faecium assessed as complete reduction in bacterial cell growth by CLSI protocol based broth liquid microdilution method; type: functional; how it was run: as §1
[12] = system: Staphylococcus aureus; test: Antibacterial activity against clinical isolates of methicillin-sensitive Staphylococcus aureus assessed as reduction in bacterial cell growth by CLSI protocol based broth microdilution method; type: functional; how it was run: as §1
[13] = system: Enterococcus faecalis; test: Antibacterial activity against clinical isolates of linezolid-resistant Enterococcus faecalis assessed as complete reduction in bacterial cell growth by CLSI protocol based broth liquid microdilution method; type: functional; how it was run: as §1
[14] = system: Enterococcus faecium; test: Antibacterial activity against clinical isolates of vancomycin-resistant Enterococcus faecium assessed as complete reduction in bacterial cell growth by CLSI protocol based broth liquid microdilution method; type: functional; how it was run: as §1
[15] = system: Staphylococcus aureus; test: Potency index, ratio of rade-zolid MIC to compound MIC for antibacterial activity against Staphylococcus aureus ATCC 29213 by CLSI protocol based broth liquid microdilution method; type: functional
[16] = system: Staphylococcus aureus; test: Potency index, ratio of rade-zolid MIC to compound MIC for antibacterial activity against methicillin-sensitive Staphylococcus aureus by CLSI protocol based broth liquid microdilution method; type: functional
[17] = system: Enterococcus faecalis; test: Potency index, ratio of rade-zolid MIC to compound MIC for antibacterial activity against linezolid-resistant Enterococcus faecalis by CLSI protocol based broth liquid microdilution method; type: functional
[18] = system: Enterococcus faecium; test: Potency index, ratio of rade-zolid MIC to compound MIC for antibacterial activity against vancomycin-resistant Enterococcus faecium by CLSI protocol based broth liquid microdilution method; type: functional
[19] = Stability in simulated gastric acid assessed as compound remaining at pH 1.2 incubated for 0.5 hrs; type: ADME; conditions: read-out: Stability
[20] = Stability in simulated gastric acid assessed as compound remaining at pH 1.2 incubated for 1 hr; type: ADME; conditions: read-out: Stability
[21] = Stability in simulated gastric acid assessed as compound remaining at pH 1.2 incubated for 1.5 hrs; type: ADME; conditions: read-out: Stability
[22] = Stability in simulated gastric acid assessed as compound remaining at pH 1.2 incubated for 2 hrs; type: ADME; conditions: read-out: Stability
[23] = system: HepG2; test: Cytotoxicity against human HepG2 cells assessed as reduction in cell viability incubated for 48 hrs by MTT assay; type: cell-based; conditions: HepG2, 48 h
How it was run: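 HepG2 cells were grown in RPMI1640 with 10% FBS and plated at about 4×10^4 cells/well in MEM. After 24 h at 37 °C in 5% CO2, compounds were added at the indicated final concentrations for 48 h. MTT was added (0.5 mg/mL final) for 4 h at 37 °C and the formazan dissolved in DMSO. Absorbance was read at 492 nm (630 nm reference). Each compound was tested three times; IC50 given as mean ± SD.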

[24] = target: T1, MAO-A (Homo sapiens, UniProt P21397); test: Inhibition of recombinant human MAO-A (active motif 31502) at 30 uM using luciferin as substrate incubated for 15 mins followed by substrate addition and measured after 60 mins by luminescence based method relative to control; conditions: probe luciferin
T1 sequence (P21397 whole entry): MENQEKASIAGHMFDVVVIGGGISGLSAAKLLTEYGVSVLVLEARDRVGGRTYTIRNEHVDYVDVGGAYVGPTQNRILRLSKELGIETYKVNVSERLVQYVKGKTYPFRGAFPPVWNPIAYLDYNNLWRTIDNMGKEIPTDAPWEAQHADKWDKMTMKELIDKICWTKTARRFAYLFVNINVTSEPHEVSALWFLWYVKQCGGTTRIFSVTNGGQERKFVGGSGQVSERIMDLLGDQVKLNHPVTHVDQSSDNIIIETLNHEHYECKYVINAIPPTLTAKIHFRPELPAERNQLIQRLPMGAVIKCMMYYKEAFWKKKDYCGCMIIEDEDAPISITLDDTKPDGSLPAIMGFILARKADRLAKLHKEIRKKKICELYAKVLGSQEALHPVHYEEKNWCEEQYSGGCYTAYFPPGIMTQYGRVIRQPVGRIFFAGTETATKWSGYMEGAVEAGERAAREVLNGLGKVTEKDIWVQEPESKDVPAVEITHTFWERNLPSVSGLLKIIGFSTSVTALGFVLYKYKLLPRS
How it was run: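 Recombinant human MAO-A was measured with the MAO-Glo kit, modified. Compounds were in DMSO (1% DMSO final) and preincubated with enzyme 15 min at room temperature. Luciferin-derivative substrate was then added and the reaction run 60 min at room temperature. Luciferase detection reagent was added for 20 min and luminescence read. Buffer without enzyme served as the 100% inhibition control; DMSO alone as the no-inhibition control. Percent inhibition = (Max − signal)/(Max − Min)×100.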

[25] = system: Staphylococcus aureus; test: Potency index, ratio of MIC of linezolid to MIC of compound for antibacterial activity against clinical isolates of methicillin-sensitive Staphylococcus aureus by CLSI protocol based broth liquid microdilution method; type: functional
[26] = Stability in human liver microsomes assessed as half life at 1.5 uM preincubated for 5 mins with NADPH and measured after 45 mins by LC/MS analysis; type: ADME, Microsome; conditions: liver microsomes
How it was run: (§2)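 Compound solution at 1.5 µM with 0.75 mg/mL microsomes (before NADPH addition) was preincubated 5 min at 37 °C. Reactions were started with NADPH (6 mM stock). Samples were quenched with acetonitrile containing internal standard at 0, 5, 15, 30 and 45 min, then centrifuged, and the supernatant was diluted with water for LC/MS. Runs were in duplicate. T1/2 = ln2/k from the log-linear slope, and CLint was derived from T1/2.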

[27] = Stability in human liver microsomes assessed as intrinsic clearance at 1.5 uM preincubated for 5 mins with NADPH and measured after 45 mins by LC/MS analysis; type: ADME, Microsome; conditions: read-out: CLH; how it was run: as §2
[28] = Stability in human liver microsomes assessed as compound remaining at 1.5 uM preincubated for 5 mins with NADPH and measured after 45 mins by LC/MS analysis; type: ADME, Microsome; conditions: liver microsomes, read-out: Stability; how it was run: as §2

SMILES	solubility [1]	MIC [7]	MIC [8]	MIC [9]	MIC [10]	MIC [11]	MIC [12]	MIC [13]	MIC [14]	Ratio [15]	Ratio [16]	Ratio [17]	Ratio [18]	remaining at 0.5 h [19]	remaining at 1 h [20]	remaining at 1.5 h [21]	remaining at 2 h [22]	pIC50 [23]	inhibition at 1 h, 30 µM [24]	further results
CC(=O)NC[C@H]1CN(c2ccc(-c3ccc(/C=N/N4CCN(C)CC4)cc3)c(F)c2)C(=O)O1	11.9 µg/mL (≈ 26.2 µM)	–	–	–	–	–	–	–	–	–	–	–	–	–	–	–	–	–	–	half-life [2]: 2.7 h; Drug metabolism [3]: Metabolite_Detected; Drug metabolism [4]: Metabolite_Detected; Drug metabolism [5]: Metabolite_Detected; Drug metabolism [6]: Metabolite_Detected
CC(=O)NC[C@H]1CN(c2ccc(-c3ccc(/C=N/N4CCOCC4)nc3)c(F)c2)C(=O)O1	–	0.125 µg/mL (≈ 0.283 µM)	0.125 µg/mL (≈ 0.283 µM)	0.25 µg/mL (≈ 0.566 µM)	0.25 µg/mL (≈ 0.566 µM)	0.25 µg/mL (≈ 0.566 µM)	0.25 to 0.5 µg/mL (≈ 0.566 to 1.13 µM)	0.25 to 0.5 µg/mL (≈ 0.566 to 1.13 µM)	1 µg/mL (≈ 2.27 µM)	2 - 4	2 - 4	2 - 4	2 - 4	–	–	–	–	–	–	–
CC(=O)NC[C@H]1CN(c2ccc(-c3ccc(/C=N/N4CCSCC4)c(O)c3)c(F)c2)C(=O)O1	–	0.125 µg/mL (≈ 0.265 µM)	0.125 µg/mL (≈ 0.265 µM)	0.125 µg/mL (≈ 0.265 µM)	0.125 µg/mL (≈ 0.265 µM)	0.125 µg/mL (≈ 0.265 µM)	0.125 to 0.25 µg/mL (≈ 0.265 to 0.529 µM)	0.125 to 0.25 µg/mL (≈ 0.265 to 0.529 µM)	0.125 to 0.25 µg/mL (≈ 0.265 to 0.529 µM)	–	–	–	–	96%	94.6%	82.9%	75.9%	< 4.60	62%	Ratio [25]: 4 - 32
CC(=O)NC[C@H]1CN(c2ccc(-c3ccc(/C=N/N4CCS(=O)(=O)CC4)nc3)c(F)c2)C(=O)O1	68 µg/mL (≈ 139 µM)	0.125 µg/mL (≈ 0.255 µM)	0.125 µg/mL (≈ 0.255 µM)	0.125 µg/mL (≈ 0.255 µM)	0.25 µg/mL (≈ 0.511 µM)	0.125 µg/mL (≈ 0.255 µM)	0.25 to 0.5 µg/mL (≈ 0.511 to 1.02 µM)	0.25 to 0.5 µg/mL (≈ 0.511 to 1.02 µM)	0.5 µg/mL (≈ 1.02 µM)	2 - 4	2 - 4	2 - 4	2 - 4	99.7%	99.4%	99.2%	98.7%	< 4.60	72%	half-life at 1.5 µM [26]: 6.82 h; CLint scaled at 1.5 µM [27]: 4.25 mL/min/kg; remaining at 0.75 h, 1.5 µM [28]: 93%
